Active and inactive are the calls of the source. The calls are words filed in the database; no cut-off is given here.
Experiments:
[1] = test system: Rattus norvegicus; experiment: Inhibition of passive cutaneous anaphylaxis (PCA) reaction in rats by intraperitoneal administration of 5 mg/kg; format: functional; conditions: ip
In short: (§1)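 Rats were sensitized by intradermal antiserum dilutions at several dorsal sites. After 48 h they were challenged iv with 1 mg ovalbumin in 1 mL saline containing 0.25% Evans blue. Drug was suspended in 1% gum tragacanth in saline and given ip or orally 10–15 min before challenge. Rats were killed 30 min later and the mean orthogonal wheal diameter was measured.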

[2] = test system: Rattus norvegicus; experiment: Inhibition of the passive cutaneous anaphylaxis (PCA) reaction in rats by intravenous administration of 0.1 mg/kg; format: functional
In short: (§2)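 Rats were given intradermal antiserum dilutions on the back. At 48 h, drug dissolved in the challenge solution (1 mg ovalbumin, 0.25% Evans blue, 1 mL saline) was injected iv with the antigen; sodium bicarbonate in slight molar excess was used if needed. Wheal diameters were read 30 min later and plotted against antiserum concentration, with the least-squares line extrapolated to a zero-antiserum base value. Five rats per group.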

[3] = test system: Rattus norvegicus; experiment: Inhibition of the passive cutaneous anaphylaxis (PCA) reaction in rats by intravenous administration of 0.01 mg/kg; format: functional; in short: as §2
[4] = test system: Rattus norvegicus; experiment: Inhibition of passive cutaneous anaphylaxis (PCA) reaction in rats, peroral administration 5 mg/kg; format: functional; conditions: route oral; in short: as §1
[5] = test system: Rattus norvegicus; experiment: Ability to inhibit the passive cutaneous anaphylaxis (PCA) reaction in rats by intravenous administration of 0.5 mg/kg; format: functional; in short: as §2
[6] = test system: Rattus norvegicus; experiment: Ability to inhibit the passive cutaneous anaphylaxis (PCA) reaction in rats by peroral administration of 1 mg/kg; format: functional; conditions: route oral; in short: as §1
[7] = test system: Rattus norvegicus; experiment: Ability to inhibit the passive cutaneous anaphylaxis (PCA) reaction in rats by intraperitoneal administration of 1 mg/kg; format: functional; conditions: ip; in short: as §1
[8] = test system: Rattus norvegicus; experiment: Ability to inhibit the passive cutaneous anaphylaxis (PCA) reaction in rats by intravenous administration of 0.01 mg/kg; format: functional; in short: as §2
[9] = test system: Rattus norvegicus; experiment: Ability to inhibit the passive cutaneous anaphylaxis (PCA) reaction in rats by peroral administration of 2 mg/kg; format: functional; in short: as §1
[10] = test system: Rattus norvegicus; experiment: Ability to inhibit the passive cutaneous anaphylaxis (PCA) reaction in rats by peroral administration; Inactive; format: functional, organism-based; in short: as §1
[11] = test system: Rattus norvegicus; experiment: Ability to inhibit the passive cutaneous anaphylaxis (PCA) reaction in rats by intravenous administration of 1.5 mg/kg; format: functional; in short: as §2
[12] = test system: Rattus norvegicus; experiment: Ability to inhibit the passive cutaneous anaphylaxis (PCA) reaction in rats by intravenous administration of 0.005 mg/kg; format: functional; in short: as §2
[13] = test system: Rattus norvegicus; experiment: Ability to inhibit the passive cutaneous anaphylaxis (PCA) reaction in rats by intravenous administration of 0.001 mg/kg; format: functional; in short: as §2
[14] = test system: Rattus norvegicus; experiment: Ability to inhibit the passive cutaneous anaphylaxis (PCA) reaction in rats by peroral administration of 10 mg/kg; format: functional; conditions: route oral; in short: as §1
[15] = test system: Rattus norvegicus; experiment: Ability to inhibit the passive cutaneous anaphylaxis (PCA) reaction in rats by peroral administration; format: functional; in short: as §1
[16] = test system: Rattus norvegicus; experiment: Ability to inhibit the passive cutaneous anaphylaxis (PCA) reaction in rats by intraperitoneal administration of 5 mg/kg; format: functional; conditions: ip; in short: as §1
[17] = test system: Rattus norvegicus; experiment: Ability to inhibit the passive cutaneous anaphylaxis (PCA) reaction in rats by peroral administration of 5 mg/kg; format: functional; conditions: route oral; in short: as §1

SMILES	inhibition in vivo at 5 mg/kg [1]	inhibition in vivo at 5 mg/kg [4]	other results
COc1cc2nc3cc(C(=O)O)nn3c(O)c2cc1OC	97%	5%	inhibition in vivo at 0.1 mg/kg [2]: 100%; inhibition in vivo at 0.01 mg/kg [3]: 16%
Oc1c2ccccc2nc2cc(-c3nn[nH]n3)nn12	26%	0%	
COc1cccc2nc3cc(C(=O)O)nn3c(O)c12	62%	18%	
CCn1c2ccc(Cl)cc2c(=O)n2nc(C(=O)O)cc12			inhibition in vivo at 0.1 mg/kg [2]: 16%
O=C(O)c1ccc2nc3cc(C(=O)O)nn3c(O)c2c1	21%	7%	
O=C(O)c1cc2nc3c(O)cccc3c(O)n2n1	100%		inhibition in vivo at 0.1 mg/kg [2]: 75%
COc1ccc2c(c1)c(=O)n1nc(-c3nn[nH]n3)cc1n2C	100%	0%	inhibition in vivo at 0.5 mg/kg [5]: 100%
O=C(O)c1cc2nc3ccc(F)cc3c(O)n2n1	95%	16%	inhibition in vivo at 0.1 mg/kg [2]: 62%; inhibition in vivo at 0.01 mg/kg [3]: 2%
O=C(O)c1ccc2c(O)n3nc(C(=O)O)cc3nc2c1	74%		inhibition in vivo at 0.1 mg/kg [2]: 56%
O=C(O)c1cc2nc3cccc(C(F)(F)F)c3c(O)n2n1	100%	10%	
O=C(O)c1cc2nc3cc(Cl)c(Cl)cc3c(O)n2n1	9%	0%	
COc1cccc2c(=O)n3nc(C(=O)O)cc3n(C)c12	60%		
Cc1cccc2c(O)n3nc(C(=O)O)cc3nc12	58%	0%	
Cc1ccc2nc3cc(C(=O)O)nn3c(O)c2c1	100%	0%	
CCCOc1cccc2c(=O)n3nc(C(=O)O)cc3n(CCC)c12	72%		
COc1cccc2nc3cc(C(=O)Nc4nn[nH]n4)nn3c(O)c12	100%	18%	
Cn1c2ccc(N)cc2c(=O)n2nc(C(=O)O)cc12	84%	0%	inhibition in vivo at 0.1 mg/kg [2]: 16%
CC(=O)Nc1ccc2c(c1)c(=O)n1nc(C(=O)O)cc1n2C		0%	
COc1cc2c(=O)n3nc(C(=O)O)cc3n(C)c2cc1OC	100%	6%	
O=C(O)c1cc2nc3ccccc3c(O)n2n1	100%	5%	inhibition in vivo at 1 mg/kg [6]: 23%; inhibition in vivo at 1 mg/kg [7]: 55%; inhibition in vivo at 0.1 mg/kg [2]: 54%; inhibition in vivo at 0.01 mg/kg [8]: 0%
O=C(O)c1cc2nc3ccc(O)cc3c(O)n2n1	100%	0%	
Cc1cc2n(C)c3ccc(C(=O)O)cc3c(=O)n2n1			inhibition in vivo at 0.5 mg/kg [5]: 21%; inhibition in vivo at 2 mg/kg ([9]; route oral): 9%
Cn1c2ccc(NC(=O)c3ccccc3)cc2c(=O)n2nc(C(=O)O)cc12	54%	1%	
Cn1c2ccccc2c(=O)n2nc(-c3nn[nH]n3)cc12	91%	0%	inhibition in vivo at 0.5 mg/kg [5]: 84%; inhibition in vivo at 0.1 mg/kg [2]: 0%; inhibition in vivo at 2 mg/kg ([9]; route oral): 52%
Cn1c2ccc(Cl)cc2c(=O)n2nc(-c3nn[nH]n3)cc12	100%	0%	inhibition in vivo at 0.5 mg/kg [5]: 100%; inhibition in vivo at 0.01 mg/kg [3]: 17%; inhibition in vivo at 2 mg/kg ([9]; route oral): 39%
COc1ccc2nc3cc(C(=O)O)nn3c(O)c2c1	94%	0%	inhibition in vivo at 0.01 mg/kg [3]: 30%

SMILES	inhibition in vivo at 5 mg/kg [1]	inhibition in vivo at 5 mg/kg [4]	other results
CCOC(=O)c1cc2nc3ccccc3c(O)n2n1	74%	0%	
Cc1cccc2c(O)n3nc(C(=O)Nc4nn[nH]n4)cc3nc12	100%	9%	
COc1cccc2c(O)n3nc(C(=O)Nc4nn[nH]n4)cc3nc12	100%	14%	
O=C(O)c1cc(=O)c2c(OCC(O)COc3cccc4oc(C(=O)O)cc(=O)c34)cccc2o1 [CROMOLYN SODIUM]			inhibition [10]: inactive; inhibition in vivo at 1.5 mg/kg [11]: 50%
COc1cccc2c(O)n3nc(C(=O)O)cc3nc12	70%	79%	inhibition in vivo at 0.005 mg/kg [12]: 31%; inhibition in vivo at 0.001 mg/kg [13]: 8%; inhibition in vivo at 0.1 mg/kg [2]: 100%; inhibition in vivo at 0.01 mg/kg [3]: 74%; inhibition in vivo at 10 mg/kg [14]: 62%
Oc1c2cc(Cl)ccc2nc2cc(-c3nn[nH]n3)nn12	25%	1%	
COc1cc2nc3cc(C(=O)Nc4nn[nH]n4)nn3c(O)c2cc1OC	100%	0%	
O=C(O)c1cc2n(Cc3ccccc3)c3ccc(Cl)cc3c(=O)n2n1		7%	
Cn1c2ccc(F)cc2c(=O)n2nc(-c3nn[nH]n3)cc12	100%	8%	inhibition in vivo at 0.1 mg/kg [2]: 100%; inhibition in vivo at 0.01 mg/kg [3]: 10%; inhibition in vivo at 2 mg/kg ([9]; route oral): 27%
COc1ccc2nc3cc(C(=O)Nc4nn[nH]n4)nn3c(O)c2c1	80%		inhibition in vivo at 0.1 mg/kg [2]: 90%; inhibition in vivo at 10 mg/kg [14]: 43%
O=C(Nc1nn[nH]n1)c1cc2n(Cc3ccccc3)c3ccc(Cl)cc3c(=O)n2n1	3%	0%	
CCOC(=O)c1cc2n(CC)c3ccc(Cl)cc3c(=O)n2n1	100%		
Nc1ccc2nc3cc(C(=O)O)nn3c(O)c2c1	38%	16%	
Cn1c2ccc(F)cc2c(=O)n2nc(C(=O)O)cc12	83%		inhibition in vivo at 0.5 mg/kg [5]: 84%; inhibition in vivo at 2 mg/kg ([9]; route oral): 40%
O=C(O)c1cc2nc3ccc(Cl)cc3c(O)n2n1	45%	0%	
O=C(Nc1nn[nH]n1)c1cc2nc3ccc(Cl)cc3c(O)n2n1	22%	8%	
O=C(Nc1nn[nH]n1)c1cc2nc3ccccc3c(O)n2n1	100%	1%	
O=C(Nc1nn[nH]n1)c1cc2nc3ccc(O)cc3c(O)n2n1	100%		inhibition in vivo at 0.1 mg/kg [2]: 90%
COc1ccc2c(c1)c(=O)n1nc(C(=O)O)cc1n2C	81%	4%	inhibition in vivo at 0.5 mg/kg [5]: 100%; inhibition in vivo at 0.01 mg/kg [3]: 23%
COc1ccc2nc3cc(-c4nn[nH]n4)nn3c(O)c2c1	87%		inhibition in vivo at 1 mg/kg [6]: 21%
Cn1c2ccccc2c(=O)n2nc(C(=O)Nc3nn[nH]n3)cc12	51%		Inhibition [15]: 0%
CSc1ccc2nc3cc(C(=O)Nc4nn[nH]n4)nn3c(O)c2c1	90%		
Cn1c2ccc(Cl)cc2c(=O)n2nc(C(=O)O)cc12			inhibition in vivo at 1 mg/kg ([7]; read-out: Inhibition): 59%; inhibition in vivo at 0.5 mg/kg [5]: 70%; inhibition in vivo at 2 mg/kg ([9]; read-out: Inhibition, route oral): 9%
COc1cccc2c(O)n3nc(-c4nn[nH]n4)cc3nc12	27%	3%	
Cc1ccc2c(c1)c(=O)n1nc(C(=O)O)cc1n2C			inhibition in vivo at 0.5 mg/kg [5]: 55%; inhibition in vivo at 2 mg/kg ([9]; route oral): 25%
Cn1c2ccccc2c(=O)n2nc(C(=O)O)cc12			inhibition in vivo at 5 mg/kg [16]: 100%; inhibition in vivo at 5 mg/kg [17]: 40%; inhibition in vivo at 0.5 mg/kg [5]: 100%
